Experimental data taken from the array DNA melting data of Ke et al. (doi:10.1101/2024.01.08.574731).

Key:
[1] = folding enthalpy; higher = less favourable; fluorescence melt of hairpins on a sequencing array, two-state fit; conditions: sodium 0.088 M
Procedure, shortened: (§1)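 Hairpins were imaged by Cy3 fluorescence on a sequenced MiSeq flow cell with annealed Cy3 and quencher oligos, in 50 mM Na-HEPES pH 8.0, 25 mM NaCl, in 2.5 °C steps up to 60 °C. Bootstrapped two-state fits of normalised signals gave melting temperature and folding enthalpy. Four replicates were combined by inverse variance, and fitted temperatures were raised by 9.35 °C to match UV melts.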

[2] = melting temperature; fluorescence melt of hairpins on a sequencing array, two-state fit, raised by 9.35 °C to match UV melts; conditions: sodium 0.088 M
Procedure, shortened: as §1

Sequence | folding enthalpy [1] | Tm [2]
GATCACCATAGTGATC ((((((....)))))) | -42.2 kcal/mol | 58.5 °C
GATCACCCGGGTGATC ((((((....)))))) | -51.9 kcal/mol | 59 °C
GATCACCCTGGTGATC ((((((....)))))) | -41.1 kcal/mol | 64.1 °C
GATCACCGAAAGGTAATC (((.(((....))).))) | -20.9 kcal/mol | 39.5 °C
GATCACCGATGTGATC ((((((....)))))) | -30.1 kcal/mol | 54.6 °C
GATCACCGGCGTGATC ((((((....)))))) | -37.7 kcal/mol | 54.7 °C
GATCACCGGGGTGATC ((((((....)))))) | -46.5 kcal/mol | 62.7 °C
GATCACCGTCGTGATC ((((((....)))))) | -39 kcal/mol | 55.2 °C
GATCACCTAAGTGATC ((((((....)))))) | -38.9 kcal/mol | 56.4 °C
GATCACCTAGGTGATC ((((((....)))))) | -41.5 kcal/mol | 59.7 °C
GATCACCTCTGTGATC ((((((....)))))) | -42.2 kcal/mol | 55 °C
GATCACCTTCGTGATC ((((((....)))))) | -48.5 kcal/mol | 56.7 °C
GATCACCTTTGTGATC ((((((....)))))) | -42.4 kcal/mol | 55 °C
GATCACGAAAGTGCATC ((((((....))).))) | -21.4 kcal/mol | 42.8 °C
GATCACGAAAGTGTAATC ((((((....)))..))) | -10.3 kcal/mol | 30.1 °C
GATCACGAATGTGATC ((((((....)))))) | -37.5 kcal/mol | 67.7 °C
GATCACGACGGTGATC ((((((....)))))) | -37.8 kcal/mol | 59.8 °C
GATCACGACTGTGATC ((((((....)))))) | -37.1 kcal/mol | 64 °C
GATCACGATTGTGATC ((((((....)))))) | -33.2 kcal/mol | 56.6 °C
GATCACGCCCGTGATC ((((((....)))))) | -39.8 kcal/mol | 60.6 °C
GATCACGGAAACATGATC (((((.(....).))))) | -26 kcal/mol | 35.4 °C
GATCACGGAAACGTGATC (((((((....))))))) | -34.2 kcal/mol | 66.2 °C
GATCACGGATGTGATC ((((((....)))))) | -37.1 kcal/mol | 67.5 °C
GATCACGGTGGTGATC ((((((....)))))) | -37.2 kcal/mol | 58.3 °C

Sequence | folding enthalpy [1] | Tm [2]
GATCACGTAAGTGATC ((((((....)))))) | -30.8 kcal/mol | 69.3 °C
GATCACGTGAGTGATC ((((((....)))))) | -28.4 kcal/mol | 69.2 °C
GATCACGTGGGTGATC ((((((....)))))) | -39.5 kcal/mol | 57.1 °C
GATCACTAACGTGATC ((((((....)))))) | -33.1 kcal/mol | 54.9 °C
GATCACTACGGTGATC ((((((....)))))) | -37.9 kcal/mol | 58.7 °C
GATCACTCAAGTGATC ((((((....)))))) | -49.2 kcal/mol | 57 °C
GATCACTCATGTGATC ((((((....)))))) | -40.5 kcal/mol | 57 °C
GATCACTCCTGTGATC ((((((....)))))) | -33.9 kcal/mol | 59.7 °C
GATCACTCGCGTGATC ((((((....)))))) | -44.5 kcal/mol | 57.1 °C
GATCACTGACGTGATC ((((((....)))))) | -32 kcal/mol | 54.3 °C
GATCACTGCAGTGATC ((((((....)))))) | -44.7 kcal/mol | 61.7 °C
GATCACTTACGTGATC ((((((....)))))) | -38.1 kcal/mol | 57.4 °C
GATCACTTCGGTGATC ((((((....)))))) | -40 kcal/mol | 57.4 °C
GATCACTTGTGTGATC ((((((....)))))) | -40.4 kcal/mol | 56.1 °C
GATCACTTTGGTGATC ((((((....)))))) | -42.3 kcal/mol | 57.8 °C
GATCAGAAATCTGATC ((((((....)))))) | -35.2 kcal/mol | 46 °C
GATCAGAAGACTGATC ((((((....)))))) | -29.1 kcal/mol | 44.9 °C
GATCAGAAGCTGATC ((((((...)))))) | -33 kcal/mol | 48 °C
GATCAGACCACTGATC ((((((....)))))) | -37.1 kcal/mol | 49.4 °C
GATCAGACGCCTGATC ((((((....)))))) | -40.1 kcal/mol | 50 °C
GATCAGACGCTGATC ((((((...)))))) | -34.2 kcal/mol | 47.7 °C
GATCAGACTCCTGATC ((((((....)))))) | -36.1 kcal/mol | 47.5 °C
GATCAGACTTCTGATC ((((((....)))))) | -36.3 kcal/mol | 50.3 °C
GATCAGAGAACTGATC ((((((....)))))) | -30.5 kcal/mol | 44.5 °C

Sequence | folding enthalpy [1] | Tm [2]
GATCAGAGACCTGATC ((((((....)))))) | -34.6 kcal/mol | 45.6 °C
GATCAGATACTGATC ((((((...)))))) | -34.2 kcal/mol | 50.6 °C
GATCAGATAGCTGATC ((((((....)))))) | -38 kcal/mol | 46.8 °C
GATCAGATCCCTGATC ((((((....)))))) | -31.8 kcal/mol | 48.3 °C
GATCAGATGCCTGATC ((((((....)))))) | -23.8 kcal/mol | 48.4 °C
GATCAGATGGCTGATC ((((((....)))))) | -30.4 kcal/mol | 49.3 °C
GATCAGCAGGCTGATC ((((((....)))))) | -42.1 kcal/mol | 59.2 °C
GATCAGCCAGCTGATC ((((((....)))))) | -40.1 kcal/mol | 56.5 °C
GATCAGCCGACTGATC ((((((....)))))) | -35.5 kcal/mol | 49.6 °C
GATCAGCGAAAGCTATC (((.(((....)))))) | -12 kcal/mol | 32.6 °C
GATCAGCGATCTGATC ((((((....)))))) | -19.5 kcal/mol | 50 °C
GATCAGCGCCTGATC ((((((...)))))) | -38.9 kcal/mol | 48.7 °C
GATCAGCGCGCTGATC ((((((....)))))) | -43 kcal/mol | 67.4 °C
GATCAGCGTACTGATC ((((((....)))))) | -30.2 kcal/mol | 51.6 °C
GATCAGCTTTCTGATC ((((((....)))))) | -35 kcal/mol | 50.5 °C
GATCAGGAACCTGATC ((((((....)))))) | -35 kcal/mol | 54.5 °C
GATCAGGAGCCTGATC ((((((....)))))) | -31.6 kcal/mol | 49.9 °C
GATCAGGAGGCTGATC ((((((....)))))) | -37.2 kcal/mol | 48.2 °C
GATCAGGATACTGATC ((((((....)))))) | -33.8 kcal/mol | 56 °C
GATCAGGCATCTGATC ((((((....)))))) | -45.1 kcal/mol | 55.6 °C
GATCAGGCGGCTGATC ((((((....)))))) | -47.8 kcal/mol | 53.2 °C
GATCAGGGATCTGATC ((((((....)))))) | -29.1 kcal/mol | 57.1 °C
GATCAGGGCACTGATC ((((((....)))))) | -37.2 kcal/mol | 59.8 °C
GATCAGGGCCTGATC ((((((...)))))) | -68.2 kcal/mol | 53 °C

Sequence | folding enthalpy [1] | Tm [2]
GATCAGGGGCTGATC ((((((...)))))) | -27.4 kcal/mol | 47.5 °C
GATCAGGGTCTGATC ((((((...)))))) | -24.1 kcal/mol | 49.7 °C
GATCAGGTTACTGATC ((((((....)))))) | -38.2 kcal/mol | 57.6 °C
GATCAGGTTCTGATC ((((((...)))))) | -34.1 kcal/mol | 50.5 °C
GATCAGGTTGCTGATC ((((((....)))))) | -46.3 kcal/mol | 51.2 °C
GATCAGTAAGCTGATC ((((((....)))))) | -41.3 kcal/mol | 52.3 °C
GATCAGTACGCTGATC ((((((....)))))) | -44.1 kcal/mol | 53.8 °C
GATCAGTAGCCTGATC ((((((....)))))) | -31.4 kcal/mol | 49.6 °C
GATCAGTCCCCTGATC ((((((....)))))) | -35.7 kcal/mol | 49.3 °C
GATCAGTCCGCTGATC ((((((....)))))) | -53.2 kcal/mol | 53.1 °C
GATCAGTCGCCTGATC ((((((....)))))) | -57.2 kcal/mol | 51.5 °C
GATCAGTCGCTGATC ((((((...)))))) | -29.6 kcal/mol | 49.8 °C
GATCAGTGGACTGATC ((((((....)))))) | -37 kcal/mol | 51.8 °C
GATCAGTTACTGATC ((((((...)))))) | -41.7 kcal/mol | 51.4 °C
GATCAGTTTTCTGATC ((((((....)))))) | -30.5 kcal/mol | 52.3 °C
GATCATAAGGATGATC ((((((....)))))) | -32.5 kcal/mol | 45.3 °C
GATCATAATATGATC ((((((...)))))) | -30.7 kcal/mol | 46.3 °C
GATCATAATGATGATC ((((((....)))))) | -29.9 kcal/mol | 45.6 °C
GATCATACAAATGATC ((((((....)))))) | -33.6 kcal/mol | 44.6 °C
GATCATACAATGATC ((((((...)))))) | -39.5 kcal/mol | 48.4 °C
GATCATACCATGATC ((((((...)))))) | -40.3 kcal/mol | 48.9 °C
GATCATACCGATGATC ((((((....)))))) | -35.7 kcal/mol | 46.9 °C
GATCATACCTATGATC ((((((....)))))) | -41.5 kcal/mol | 48.6 °C
GATCATACGCATGATC ((((((....)))))) | -37 kcal/mol | 48 °C
